Source: ChEMBL document CHEMBL4152279, “Synthesis, cytotoxic evaluation and target identification of thieno[2,3-d]pyrimidine derivatives with a dithiocarbamate side chain at C2 position” (Eur J Med Chem, 2018)
The source made the active and inactive calls. The rule behind the calls is not given here.

How the values were obtained:
[1] = molecular target: T1, RNA-binding protein EWS (Homo sapiens) (UniProt Q01844); test: Binding affinity to RNA-binding protein EWS isoform 6 in human A549 cells at 0.15 mM after 4 hrs by HPLC-MS based pull down assay relative to control; assay type: cell-based
T1 sequence (whole entry): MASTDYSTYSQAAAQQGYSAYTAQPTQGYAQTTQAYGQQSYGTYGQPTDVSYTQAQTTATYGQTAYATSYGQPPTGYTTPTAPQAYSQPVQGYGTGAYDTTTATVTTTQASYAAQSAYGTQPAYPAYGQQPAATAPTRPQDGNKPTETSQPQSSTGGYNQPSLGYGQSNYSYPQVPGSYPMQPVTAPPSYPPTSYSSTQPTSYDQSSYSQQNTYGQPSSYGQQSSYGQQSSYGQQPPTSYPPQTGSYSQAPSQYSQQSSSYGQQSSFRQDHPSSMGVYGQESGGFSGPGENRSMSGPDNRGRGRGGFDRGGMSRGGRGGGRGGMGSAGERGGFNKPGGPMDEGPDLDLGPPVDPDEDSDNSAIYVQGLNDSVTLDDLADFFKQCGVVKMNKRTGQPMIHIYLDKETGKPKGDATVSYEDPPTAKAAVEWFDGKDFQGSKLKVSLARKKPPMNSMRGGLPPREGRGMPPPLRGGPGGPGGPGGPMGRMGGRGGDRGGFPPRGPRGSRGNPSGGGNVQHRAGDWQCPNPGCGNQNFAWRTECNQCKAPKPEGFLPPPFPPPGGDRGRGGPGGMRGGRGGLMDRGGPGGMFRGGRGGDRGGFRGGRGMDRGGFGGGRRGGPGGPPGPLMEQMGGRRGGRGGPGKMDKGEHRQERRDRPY
Outline: (§1)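 A549 lysate in NETN buffer (pH 8.0, 0.5% NP-40) incubated with biotinylated probe (0.15 mM final) 4 h at 4 °C, with biotin or control probe as comparators. Streptavidin Dynabeads 1 h at 4 °C, six NETN washes, proteins eluted by boiling in SDS buffer. After trypsin digestion, identification by LC-MS/MS on Q Exactive HF.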

[2] = test system: A549; test: Binding affinity to tubulin alpha-3E in human A549 cells at 0.15 mM after 4 hrs by HPLC-MS based pull down assay relative to control; assay type: cell-based; outline: as §1
[3] = molecular target: Tubulin beta-4B chain (Homo sapiens) (UniProt P68371); test: Binding affinity to tubulin beta-4B in human A549 cells at 0.15 mM after 4 hrs by HPLC-MS based pull down assay relative to control; assay type: cell-based; outline: as §1
[4] = molecular target: Tubulin beta-3 chain (Homo sapiens) (UniProt Q13509); test: Binding affinity to tubulin beta-3 in human A549 cells at 0.15 mM after 4 hrs by HPLC-MS based pull down assay relative to control; assay type: cell-based; outline: as §1
[5] = molecular target: Serine/arginine-rich splicing factor 1 (Homo sapiens) (UniProt Q07955); test: Binding affinity to serine/arginine-rich-splicing factor 1 in human A549 cells at 0.15 mM after 4 hrs by HPLC-MS based pull down assay relative to control; assay type: cell-based; outline: as §1
[6] = molecular target: T1, RNA-binding protein EWS (Homo sapiens); test: Binding affinity to RNA-binding protein EWS in human A549 cells at 0.15 mM after 4 hrs by HPLC-MS based pull down assay relative to control; assay type: cell-based; outline: as §1
[7] = organism: Sus scrofa; test: Inhibition of colchicine binding to porcine tubulin treated 2 hrs post colchicine treatment by pull down assay
Outline: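 Porcine neuronal tubulin was preincubated with excess taxol, colchicine, vinblastine or nocodazole for 2 h at 4 °C. Biotinylated probe was then added in NETN buffer, followed by streptavidin Dynabead pull-down for 1 h at 4 °C and six washes. Bound α-tubulin was detected by SDS–PAGE and immunoblot. Three independent experiments.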

Sequence of Serine/arginine-rich splicing factor 1 (Homo sapiens) (Q07955 whole entry): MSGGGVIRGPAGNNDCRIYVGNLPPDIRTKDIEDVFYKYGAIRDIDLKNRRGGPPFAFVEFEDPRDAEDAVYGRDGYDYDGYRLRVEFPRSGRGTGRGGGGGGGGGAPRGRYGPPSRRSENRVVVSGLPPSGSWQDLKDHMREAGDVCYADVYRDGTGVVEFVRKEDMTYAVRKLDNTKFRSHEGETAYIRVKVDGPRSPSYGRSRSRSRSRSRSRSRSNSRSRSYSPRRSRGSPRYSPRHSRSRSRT
Sequence of Tubulin beta-4B chain (Homo sapiens) (P68371 whole entry): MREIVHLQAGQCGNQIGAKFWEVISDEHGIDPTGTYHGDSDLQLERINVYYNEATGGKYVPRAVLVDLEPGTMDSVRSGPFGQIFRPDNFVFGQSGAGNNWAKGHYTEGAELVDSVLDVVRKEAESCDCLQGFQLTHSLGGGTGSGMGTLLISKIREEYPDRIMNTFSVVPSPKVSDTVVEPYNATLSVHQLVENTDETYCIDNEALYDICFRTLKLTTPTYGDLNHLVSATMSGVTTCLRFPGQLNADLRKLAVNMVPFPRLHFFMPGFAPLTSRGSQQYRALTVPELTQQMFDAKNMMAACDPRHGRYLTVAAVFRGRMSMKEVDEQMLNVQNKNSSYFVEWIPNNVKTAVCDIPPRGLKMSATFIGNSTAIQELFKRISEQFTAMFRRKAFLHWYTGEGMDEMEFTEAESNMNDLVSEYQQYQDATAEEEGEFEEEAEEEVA
Sequence of Tubulin beta-3 chain (Homo sapiens) (Q13509 whole entry): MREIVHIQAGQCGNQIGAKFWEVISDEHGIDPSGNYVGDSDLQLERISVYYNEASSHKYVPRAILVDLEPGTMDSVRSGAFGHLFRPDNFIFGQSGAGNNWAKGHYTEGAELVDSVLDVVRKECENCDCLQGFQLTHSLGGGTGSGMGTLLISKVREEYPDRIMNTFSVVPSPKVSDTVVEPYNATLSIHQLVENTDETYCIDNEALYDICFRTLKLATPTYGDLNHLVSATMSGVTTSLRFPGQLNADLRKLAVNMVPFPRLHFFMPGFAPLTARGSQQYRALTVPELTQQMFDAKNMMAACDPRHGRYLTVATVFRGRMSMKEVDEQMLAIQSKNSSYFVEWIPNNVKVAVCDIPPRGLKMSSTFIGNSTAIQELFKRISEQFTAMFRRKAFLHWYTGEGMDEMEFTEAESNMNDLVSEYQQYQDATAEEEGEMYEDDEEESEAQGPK

Cc1cc2c(=O)[nH]c(CSC(=S)N(CCCNC(=O)CCCC[C@@H]3SC[C@@H]4NC(=O)N[C@@H]43)Cc3ccc(C#N)cc3)nc2s1
Activity [1]: 40.5% | Activity [2]: 15.3% | Activity [3]: 34.2% | Activity [4]: 16.7% | Activity [5]: 52.2% | Activity [6]: 55.8% | inhibition [7]: Active
